Hits are enriched below; roughly 2.9% of the tested compounds scored in any of these assays.
Statin myotox sup: suppression of simvastatin myotoxicity | C2C12 myotubes + simvastatin, ATP luminescence, 48 h; scaled: DMSO 0, geranylgeraniol control 100 | rescue of ATP level, % at 7.49 µM | actives 0.78% (n = 330,000) | AID 602340;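 active = mean ATP rescue above about 67%, or every replicate alone reaching that limit, limit read from the data, passing the limit was not always enough; inconclusive = no clear call, values can overlap the other calls; inactive = mean under the limit and some replicate under it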;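 note: myotubes were challenged with 10 µM simvastatin during compound exposure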
S100A4 MyoIIA: inhibitors of human S100A4 binding to myosin IIA peptide. P26447. S100A4/TAMRA-MyoIIA peptide fluorescence polarization. AID 652163. actives 0.14% (n = 360,000). inhibition, % at 10.7 µM;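 active = mean inhibition of at least 70% across replicates, with every replicate also reaching that level; inconclusive = mean inhibition reaches 70% but some replicates fall short; inactive = mean inhibition below 70%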
Target sequence (P26447 whole entry, looked up): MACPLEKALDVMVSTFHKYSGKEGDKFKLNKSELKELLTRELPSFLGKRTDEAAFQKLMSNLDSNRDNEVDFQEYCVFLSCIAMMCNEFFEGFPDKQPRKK
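Test system – S100A4 monomer (human) · Compound – single-point compound testing · Schedule – 5 min incubation before reading · Probe or stimulus – TAMRA-labelled myosin IIA heavy-chain peptide probe, 5 nM · Benchmarks – neutral control DMSO, positive control TFP · Medium – Calcium-containing HEPES buffer, pH 7.2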
PGC1a acetyl inh: modulators of PGC1a acetylation. U2OS PGC1a acetylation, AlphaScreen anti-acetyl-lysine; with virally co-expressed GCN5 acetyltransferase. inhibition, % at 15.6 µM. actives 0.17% (n = 350,000). AID 651687;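 active = every replicate shows inhibition of at least 40%; inconclusive = mean inhibition at least 40% but some replicate below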;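 note: 0% = neutral control wells and 100% = positive control wells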
DENV2 CPE rescue: protects cells from dengue virus 2 cytopathic effect. DENV2-infected cells, cytopathic effect rescue, plate reader. CPE inhibition, % at 9.99 µM. AID 651640. actives 1.7% (n = 350,000); in the data active = CPE inhibition above about 20%, passing the limit was not always enough; inconclusive = no clear call, values can overlap the other calls; tested in BHK-21 cells;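 note: 0% = median of neutral control wells and 100% = median of positive control wells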
SIRT5 inh: inhibitors of human sirtuin-5 desuccinylase | Q9NXA8 | Purified SirT5, succinyl-peptide AMC, trypsin-coupled fluorescence | inhibition, % at 15 µM | actives 1.1% (n = 330,000); in the data active = inhibition above about 15%; inconclusive = no clear call, values can overlap the other calls
Target sequence (Q9NXA8 whole entry, looked up): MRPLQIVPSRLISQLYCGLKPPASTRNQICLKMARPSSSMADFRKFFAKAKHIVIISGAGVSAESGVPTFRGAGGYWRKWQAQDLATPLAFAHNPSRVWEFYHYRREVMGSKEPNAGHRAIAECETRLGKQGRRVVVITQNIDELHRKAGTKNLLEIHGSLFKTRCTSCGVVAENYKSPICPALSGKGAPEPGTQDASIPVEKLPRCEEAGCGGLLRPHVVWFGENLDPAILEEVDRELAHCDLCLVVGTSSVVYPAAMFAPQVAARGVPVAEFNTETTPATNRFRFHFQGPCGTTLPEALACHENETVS
An asterisk follows results filed as active; ! = a repeat was not active.

Results for CO[C@@H]1CN(C)C(=O)c2cc(NS(=O)(=O)Cc3ccccc3)ccc2OC[C@@H](C)NC[C@H]1C ?
Statin myotox sup: 12; S100A4 MyoIIA: -31; PGC1a acetyl inh: 17; DENV2 CPE rescue: 11; SIRT5 inh: 1

What do the screens show for `CC(C)[C@H](NS(=O)(=O)c1ccccc1)C(=O)OCC(=O)NC(=O)NC1CCCCC1`?
Statin myotox sup: 114*; S100A4 MyoIIA: 1; PGC1a acetyl inh: -2; DENV2 CPE rescue: -6; SIRT5 inh: 0

How did CCS(=O)(=O)N1CC2(CN(Cc3ccccc3F)[C@@H](CO)c3[nH]c4cc(OC)ccc4c32)C1 do in these assays?
S100A4 MyoIIA: -8; PGC1a acetyl inh: 4; DENV2 CPE rescue: 20*; SIRT5 inh: 3

How did C[C@H](CO)N1C[C@H](C)[C@H](CN(C)Cc2ccccc2)OCc2ccccc2-c2ccccc2C1=O do in these assays?
Statin myotox sup: -38; S100A4 MyoIIA: 7; PGC1a acetyl inh: -4; DENV2 CPE rescue: -9; SIRT5 inh: 4

Results for O=C(CC(F)(F)F)N1C[C@@H]2[C@H](c3ccccc31)[C@@H](CO)N2C(=O)C1CC1 ?
Statin myotox sup: 21; S100A4 MyoIIA: -6; PGC1a acetyl inh: 1; DENV2 CPE rescue: 36*; SIRT5 inh: 6

What do the screens show for `C[C@H](CO)N1C[C@H](C)[C@H](CN(C)C(=O)Nc2cccc3ccccc23)Oc2ccc(NC(=O)Nc3cccc4ccccc34)cc2CC1=O`?
Statin myotox sup: 15; S100A4 MyoIIA: -31; PGC1a acetyl inh: 7; DENV2 CPE rescue: -5; SIRT5 inh: -3

Results for COc1ccc(S(=O)(=O)Nc2cccc3c2O[C@H](CN(C)S(=O)(=O)c2ccc(C)cc2)[C@H](C)CN([C@H](C)CO)C3=O)cc1 ?
Statin myotox sup: 5; PGC1a acetyl inh: 0; DENV2 CPE rescue: -11

Results for CCCN(CC(=O)Nc1ccccc1C)C(=O)C1CCN(S(=O)(=O)c2ccc3c(c2)OCCO3)CC1 ?
Statin myotox sup: 3; S100A4 MyoIIA: -8; DENV2 CPE rescue: -6; SIRT5 inh: -2

What do the screens show for `Cc1occc1C(=O)Nc1cc(S(=O)(=O)N2CCOCC2)ccc1OC(C)C`?
Statin myotox sup: -2; S100A4 MyoIIA: -7; PGC1a acetyl inh: 10; DENV2 CPE rescue: -5; SIRT5 inh: 0

Results for OC(c1ccccc1)C(NCc1ccccc1)c1ccccc1 (stereo unspecified) ?
Statin myotox sup: 19; S100A4 MyoIIA: -3; PGC1a acetyl inh: -13; DENV2 CPE rescue: 21*; SIRT5 inh: -2

Results for O=C(NCC(=O)N(c1ccc(Cl)cc1)C(C(=O)NC1CCCC1)c1ccncc1)c1ccco1 (stereo unspecified) ?
Statin myotox sup: -6; S100A4 MyoIIA: -1; PGC1a acetyl inh: 0; DENV2 CPE rescue: 3; SIRT5 inh: -3

Results for O=C1N(CCS(=O)(=O)c2ccccc2)Cc2ccccc2C[C@]12N=C(c1ccc(OCCCO)cc1)O[C@@H]2c1ccccc1 ?
S100A4 MyoIIA: 2; DENV2 CPE rescue: -8; SIRT5 inh: -2

Results for C[C@@H]1CCCCO[C@H](CN(C)Cc2ccncc2)[C@H](C)CN([C@H](C)CO)C(=O)c2cc(NS(=O)(=O)c3ccccc3)ccc2O1 ?
S100A4 MyoIIA: 4; PGC1a acetyl inh: 4; DENV2 CPE rescue: 28*; SIRT5 inh: 8

What do the screens show for `C[C@H](CO)N1C[C@H](C)[C@@H](CN(C)Cc2ccc(C(F)(F)F)cc2)Oc2c(NC(=O)c3nc4ccccc4s3)cccc2C1=O`?
Statin myotox sup: -47; S100A4 MyoIIA: 3; PGC1a acetyl inh: 26; DENV2 CPE rescue: 14; SIRT5 inh: 16*

What do the screens show for `CN(C)/C=C/c1oc2ccc(O)cc2c1[N+](=O)[O-]`?
S100A4 MyoIIA: -3; PGC1a acetyl inh: 1; DENV2 CPE rescue: 3; SIRT5 inh: 24*

What do the screens show for `COc1ccc(Cl)cc1N(C(=O)c1ccco1)C(C(=O)NC1CCCC1)c1ccco1` (stereo unspecified)?
Statin myotox sup: -5; S100A4 MyoIIA: -11; DENV2 CPE rescue: 75*; SIRT5 inh: -2

What do the screens show for `CO[C@@H]1CN(C)C(=O)c2cc(NC(=O)c3cccc(F)c3)ccc2OC[C@H](C)NC[C@@H]1C`?
Statin myotox sup: 3; S100A4 MyoIIA: -1; PGC1a acetyl inh: -4; DENV2 CPE rescue: -4; SIRT5 inh: 2

Results for CO[C@@H]1CN(C)C(=O)c2cc(NC(=O)NC(C)C)ccc2OC[C@H](C)N(CC2CC2)C[C@H]1C ?
Statin myotox sup: 9; S100A4 MyoIIA: 10; PGC1a acetyl inh: 2; DENV2 CPE rescue: 5; SIRT5 inh: 2

How did COc1ccc(S(=O)(=O)N(C)C[C@@H]2Oc3ccc(NC(=O)Cc4ccccc4)cc3CC(=O)N([C@H](C)CO)C[C@H]2C)cc1 do in these assays?
Statin myotox sup: -3; S100A4 MyoIIA: 5; PGC1a acetyl inh: -11; DENV2 CPE rescue: 17; SIRT5 inh: 3

Results for CCNC(=O)C[C@@H]1C=C[C@H](NS(=O)(=O)c2ccc(F)cc2)[C@@H](CO)O1 ?
Statin myotox sup: -8; S100A4 MyoIIA: 10; PGC1a acetyl inh: 2; DENV2 CPE rescue: 8; SIRT5 inh: 4

Results for Cc1cc(C2C(=O)c3ccccc3C2=O)c(C)c(C)c1C ?
S100A4 MyoIIA: -3; DENV2 CPE rescue: 12; SIRT5 inh: 19*

Results for CC1(C(=O)Nc2cccc(C#N)c2)CCN1C(=O)CCc1ccccc1 (stereo unspecified) ?
Statin myotox sup: 13; S100A4 MyoIIA: -20; PGC1a acetyl inh: 44*; DENV2 CPE rescue: 4; SIRT5 inh: -4

Results for COCC(=O)Nc1ccc2c(c1)[C@H]1C[C@H](CC(=O)NCCc3ccccc3)O[C@@H](CO)[C@H]1O2 ?
Statin myotox sup: 0; S100A4 MyoIIA: -8; PGC1a acetyl inh: 3; DENV2 CPE rescue: -6; SIRT5 inh: 0

How did CCC(=O)N1[C@H](CO)[C@H](c2ccc(C3=CCCC3)cc2)C12CN(C(=O)COC)C2 do in these assays?
S100A4 MyoIIA: 13; PGC1a acetyl inh: 1; DENV2 CPE rescue: -3; SIRT5 inh: -2

Results for COc1cc(CN2CCCC(C(=O)c3ccc(C(C)(C)C)cc3)C2)cc(OC)c1O (stereo unspecified) ?
Statin myotox sup: -2; S100A4 MyoIIA: -7; DENV2 CPE rescue: 26*; SIRT5 inh: -2

How did CC(C)NC(=O)Nc1ccc2c(c1)C(=O)N([C@H](C)CO)C[C@@H](C)[C@H](CN(C)Cc1ccc(C(F)(F)F)cc1)OCCCC[C@@H](C)O2 do in these assays?
S100A4 MyoIIA: -21; PGC1a acetyl inh: -13; DENV2 CPE rescue: 32*; SIRT5 inh: 8

Results for COCC(=O)Nc1ccc2c(c1)OC[C@H](C)N(C(=O)CC1CC1)C[C@H](C)[C@H](OC)CN(C)C2=O ?
Statin myotox sup: 2; S100A4 MyoIIA: 1; PGC1a acetyl inh: 8; DENV2 CPE rescue: 31*; SIRT5 inh: -5

How did C[C@H]1CCCCO[C@H](CN(C)C)[C@@H](C)CN([C@@H](C)CO)C(=O)c2cc(NC(=O)Nc3ccc(F)cc3)ccc2O1 do in these assays?
Statin myotox sup: -7; S100A4 MyoIIA: 3; PGC1a acetyl inh: 6; DENV2 CPE rescue: 14; SIRT5 inh: -1

Source: PubChem
